The text below walks through data of ChEMBL document CHEMBL3271960, “7-Aza analogs of the analgetic agent azabicyclane. Synthesis and pharmacologic analysis” (J Med Chem, 1976).

Data set [1] concerns Mus musculus. The data set can be described thus: Analgesic activity in sc dosed Swiss-Webster Royal Hart mouse after 30 mins by Haffner tail clamp test. In kind it is functional. The note with it: 0.5 h.
In data set [2] the test system is Mus musculus. The data set can be described thus: Antidiarrheal activity in Swiss-Webster Royal Hart mouse assessed as decrease in colonic propulsive motility at 10 mg/kg, ip. In kind it is functional, organism-based. Further details: dose 10 mg/kg.
Data set [3] deals with Mus musculus. In words: Analgesic activity in Swiss-Webster Royal Hart mouse at 20 to 100 mg/kg, po administered as aqueous solution by Haffner tail clamp test. Type of data set: functional, organism-based. Put shortly:
(§1)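 Male Swiss-Webster Royal Hart mice, groups of ten per dose level, doses up to 300 mg/kg per group. Water-soluble salts were given po or ip as aqueous solutions. Analgesia was tested by Haffner tail clamp and phenylquinone-induced writhing, anti-diarrheal effect as colonic propulsive motility, plus general behaviour observation.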

The subject of data set [4] is Mus musculus. In words: Antidiarrheal activity in Swiss-Webster Royal Hart mouse assessed as colonic propulsive motility at 20 to 100 mg/kg, po administered as aqueous solution. In kind it is functional, organism-based. In a few lines: as §1
For data set [5], the system named is Mus musculus. The data set can be described thus: Antidiarrheal activity in Swiss-Webster Royal Hart mouse assessed as colonic propulsive motility at 20 to 100 mg/kg, po administered as solution in 30% aqueous propylene glycol. Type of data set: functional, organism-based. Put shortly: (§2)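 Male Swiss-Webster Royal Hart mice, ten per dose level, doses up to 300 mg/kg per group. Salt was dissolved in 30% aqueous propylene glycol and dosed po or ip. Analgesia was tested by Haffner tail clamp and phenylquinone-induced writhing, anti-diarrheal effect as colonic propulsive motility.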

Data set [6] relates to Mus musculus. In words: Analgesic activity in Swiss-Webster Royal Hart mouse at 20 to 100 mg/kg, po administered as solution in 30% aqueous propylene glycol by phenylquinone-induced writhing test. In kind it is functional, organism-based. Put shortly: as §2
Data set [7] has as its system Mus musculus. In words: Analgesic activity in Swiss-Webster Royal Hart mouse at 20 to 100 mg/kg, po administered as solution in 30% aqueous propylene glycol by Haffner tail clamp test. Type of data set: functional, organism-based. Put shortly:
as §2

The nature of data set [8]: Dissociation constant, pKa of the compound. Type of data set: physicochemical. Put shortly: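 Apparent pKa* measured in 66% aqueous dimethylformamide at 30° by potentiometric titration of monoperchlorate salts with 0.1 M NaOH, with pH recorded via a combination electrode on a recording titrator.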
Data set [9] deals with Mus musculus. The data set can be described thus: Analgesic activity in Swiss-Webster Royal Hart mouse at 20 to 100 mg/kg, po administered as aqueous solution by phenylquinone-induced writhing test. Type of data set: functional, organism-based. Put shortly:
as §1
Background: In writhing tests, fewer writhes than in controls are read as antinociception.

Data set [10] has as its system Mus musculus. The data set can be described thus: Convulsant activity in Swiss-Webster Royal Hart mouse at 30 to 100 mg/kg, ip administered as aqueous solution. Further details: dose 30-100 mg/kg, route intraperitoneal. In kind it is ADME, organism-based. The note with it: in vivo. Put shortly:
as §1

In data set [11] the test system is Mus musculus. In words: Convulsant activity in Swiss-Webster Royal Hart mouse at 100 to 300 mg/kg, ip administered as aqueous solution. In kind it is ADME, organism-based. Further details: dose 100-300 mg/kg, route intraperitoneal. The note with it: in vivo. Put shortly:
as §1

Calls of active or inactive are those of the source. No cut-off for these calls is given here.

Take `CO[C@]1(c2ccccc2)[C@@H]2CCC[C@H]1CN(C)C2`: it took a dose of 3.9 mg/kg to reach the 50% effect level with Mus musculus [1] (ED50). Further, the inhibition entry in the data set on Mus musculus [2] was “Active”.
As for `COC1(c2ccccc2)C2CN(C)CC1CN(C)C2` (stereo not given), the outcome in the data set with Mus musculus [3], with Mus musculus [4], in the data set on Mus musculus [5], in the data set with Mus musculus [6], in the data set with Mus musculus [7] and in the data set with Mus musculus [9] was inactive. Further, in [8], the pKa – broadly, the negative logarithm of the acid dissociation constant – stood at 11.7.
As to `CC1(C)C2CCC1(CS(=O)(=O)O)C(=O)C2.CN1C[C@H]2CN(C)C[C@H](C1)[C@@]2(O)c1ccccc1`, the result in the data set with Mus musculus [3], with Mus musculus [4], in the data set with Mus musculus [5], in the data set on Mus musculus [6], with Mus musculus [7] and with Mus musculus [9] was inactive. In addition, the Activity entry in the data set on Mus musculus [10] is “Toxic”. This compound also had a pKa in data set [8] of 11.7.
As to `CCC(=O)OC1(c2ccccc2)C2CN(C)CC1CN(C)C2.CS(=O)(=O)O` (stereo not given), the outcome in the data set on Mus musculus [3], in the data set with Mus musculus [4], in the data set on Mus musculus [5], in the data set with Mus musculus [6], in the data set on Mus musculus [7] and in the data set with Mus musculus [9] was inactive. Moreover, the Activity result in the data set with Mus musculus [11] was “Toxic”. The compound also registered a pKa in data set [8] of 11.
